Results published in paper PMC11609979 (Chemical Science, 2024).

Legend:
A549 cells [1] = assay: Cell cytotoxicity; format: cell-based; conditions: Homo sapiens, A549, 72 h, read-out: IC50 (±St. Dev.) Light
Procedure, shortened: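 A549 cells were exposed to test compound and viability was read 72 h after treatment. Dark samples were protected from light. IC50 was taken from dose–response curves, n = 3.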

A549 cells [2] = assay: Seahorse MitoStress Test; format: cell-based; conditions: for Lowest concentration for inhibition of OCR, Dark: 1 h incubation, no irradiation
Procedure, shortened: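 OCR/ECAR were measured by extracellular flux with sequential oligomycin, FCCP, then rotenone/antimycin A. Basal, maximal and non-mitochondrial respiration were derived. OCR IC50 was taken from maximal respiration. The phenotype map plots basal versus stressed states.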

A549 cells [3] = assay: Seahorse Glycolytic Rate Test; format: cell-based; conditions: irradiation with red light 660 nm
Procedure, shortened: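 A549 cells were incubated 1 h with test compound, kept dark or irradiated. Irradiation used indigo 450 nm light (485 mW cm^-2) or red 660 nm light (16 mW cm^-2). Concentrations were chosen from light/dark cytotoxicity to keep cells viable. Glycolysis was blocked by 2-deoxyglucose injection, then non-glycolytic acidification was measured. Mitochondrial acidification was also read out.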

[4] = cited from earlier work

Row | Structure (SMILES) | IC50 (A549 cells [1]) | Cellular respiration in the absence of light (A549 cells [2]; A549 cells, 1 h, dark, Fig. 3A and C) | Lowest concentration for inhibition of OCR, Dark (A549 cells [2]; A549 cells) | Cellular respiration following irradiation (A549 cells [2]; A549 cells, indigo light for 3, red light (660 nm) for HPPH, Fig. 3B and D) | Fold lower than the IC50 for cytotoxicity (quiescent phenotype concentration) (A549 cells [2]; A549 cells, red light) | Concentration inducing the quiescent phenotype (A549 cells [2]; A549 cells, red light, Fig. S10) | IC50 (A549 cells [2]; Homo sapiens, A549, read-out: OCR IC50 (from maximal respiration dose-response)) | Concentration with PER showing no glycolytic activity (A549 cells [3]) | log P [4]
1 | CCCCCCOC(C)c1c(C)c2cc3nc(c4c5[nH]c(cc6nc(cc1[nH]2)C(C)=C6CC)c(C)c5C(=O)C4)[C@@H](CCC(=O)O)[C@@H]3C (stereo partly shown) [HPPH, 2-(1-hexyloxyethyl)-2-devinylpyropheophorbide-a] | 3.7 µM | unaffected | 3 µM | marked concentration-dependent decrease | 10 fold | 0.37 µM | 1.2 µM | 10 µM | ~6.0
2 | N.N.[Cl][Pt][Cl] [Cisplatin] |  |  | >20 µM |  |  |  |  |  | 
